Experimental data reported in ChEMBL document CHEMBL1165950, “Design and synthesis of new potent anticancer pyrazoles with high FLT3 kinase inhibitory selectivity” (Bioorg Med Chem, 2010).

What was measured:
Type in all cases: functional
[1] = tested on: CCRF-CEM; assay: Cytotoxicity against human CCRF-CEM cells assessed as cell growth at 10 uM; details: read-out: Activity
Procedure, shortened: (§1)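 Single-dose NCI-60 screen at 10 µM. Cells were grown in RPMI 1640 with 5% FBS and 2 mM L-glutamine, then treated for 48 h at 37 °C. Protein was measured by SRB staining with absorbance at 515 nm. Percentage growth was recorded, and inhibition percentage was calculated as 100 minus growth percentage.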

[2] = tested on: 786-0; assay: Cytotoxicity against human 786-0 cells assessed as cell growth at 10 uM after 48 hrs by sulforhodamine B assay; details: 786-0, 48 h, read-out: Activity
[3] = tested on: CAKI-1; assay: Cytotoxicity against human Caki1 cells assessed as cell growth at 1 uM after 48 hrs by sulforhodamine B assay; details: CAKI-1, 48 h, read-out: Activity
[4] = tested on: UO-31; assay: Cytotoxicity against human UO31 cells assessed as cell growth at 10 uM after 48 hrs by sulforhodamine B assay; details: UO-31, 48 h, read-out: Activity
[5] = tested on: SF-295; assay: Cytotoxicity against human SF295 cells assessed as cell growth at 10 uM after 48 hrs by sulforhodamine B assay; details: SF-295, 48 h, read-out: Activity
[6] = tested on: HOP-92; assay: Cytotoxicity against human HOP92 cells assessed as cell growth at 10 uM; details: read-out: Activity; procedure, shortened: as §1
[7] = Cytotoxicity against human […] cells assessed as cell growth at 10 uM; details: read-out: Activity
Procedure, shortened: (§2)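 NCI-60 screen: cells grown in RPMI 1640 with 5% FBS and 2 mM L-glutamine, plated at 5000–40,000 cells/well according to doubling time, and preincubated 24 h at 37 °C, 5% CO2. The single 10 µM dose (DMSO stock) was added, then incubated 48 h. Cells were TCA-fixed and stained with 0.4% SRB, read at 515 nm, and growth % calculated against time-zero and control plates.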

[8] = tested on: PC-3; assay: Cytotoxicity against human PC3 cells assessed as cell growth at 10 uM after 48 hrs by sulforhodamine B assay; details: PC-3, 48 h, read-out: Activity
[9] = tested on: SK-MEL-5; assay: Cytotoxicity against human SK-MEL-5 cells assessed as cell growth at 1 uM after 48 hrs by sulforhodamine B assay; details: SK-MEL-5, 48 h, read-out: Activity
[10] = tested on: NCI-H226; assay: Growth inhibition of human NCI-H226 cells after 48 hrs by sulforhodamine B assay; details: NCI-H226, 48 h; for CC50: read-out: LC50 (the source's name)
Procedure, shortened: (§3)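 NCI 60-cell screen, five-dose mode. Cells grown in RPMI 1640 with 5% FBS and 2 mM L-glutamine and plated at 5000-40,000 cells/well according to doubling time. After 24 h preincubation, a Tz plate was TCA-fixed. Five concentrations (10-fold or 1/2 log dilutions) were applied for 48 h at 37 °C. SRB staining read at 515 nm. IC50 taken from [(Ti-Tz)/(C-Tz)]×100 = 50.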

[11] = tested on: SR; assay: Growth inhibition of human SR cells after 48 hrs by sulforhodamine B assay; procedure, shortened: as §3
[12] = tested on: MDA-MB-435; assay: Cytotoxicity against human MDA-MB-435 cells assessed as cell growth at 0.01 uM after 48 hrs by sulforhodamine B assay; details: MDA-MB-435, 48 h, read-out: Activity
[13] = tested on: SR; assay: Cytotoxicity against human SR cells assessed as cell growth at 100 nM after 48 hrs by sulforhodamine B assay; details: read-out: Activity
[14] = tested on: MCF7; assay: Cytotoxicity against human MCF7 cells assessed as cell growth at 0.001 uM after 48 hrs by sulforhodamine B assay; details: MCF7, 48 h, read-out: Activity
[15] = tested on: DU-145; assay: Cytotoxicity against human DU145 cells assessed as cell growth at 0.01 uM after 48 hrs by sulforhodamine B assay; details: DU-145, 48 h, read-out: Activity
[16] = tested on: MCF7; assay: Growth inhibition of human MCF7 cells after 48 hrs by sulforhodamine B assay; details: MCF7, 48 h; procedure, shortened: as §3
[17] = tested on: SF-295; assay: Cytotoxicity against human SF295 cells assessed as cell growth at 100 nM after 48 hrs by sulforhodamine B assay; details: SF-295, 48 h, read-out: Activity
[18] = tested on: HCT-116; assay: Cytotoxicity against human HCT116 cells assessed as cell growth at 100 nM after 48 hrs by sulforhodamine B assay; details: HCT-116, 48 h, read-out: Activity
[19] = tested on: HCC 2998; assay: Growth inhibition of human HCC2998 cells after 48 hrs by sulforhodamine B assay; details: HCC 2998, 48 h; for CC50: read-out: LC50 (the source's name); procedure, shortened: as §3
[20] = tested on: SK-MEL-28; assay: Growth inhibition of human SK-MEL-28 cells after 48 hrs by sulforhodamine B assay; details: SK-MEL-28, 48 h; for CC50: read-out: LC50 (the source's name); procedure, shortened: as §3
[21] = tested on: RXF 393; assay: Cytotoxicity against human RXF393 cells assessed as cell growth at 10 uM after 48 hrs by sulforhodamine B assay; details: RXF 393, 48 h, read-out: Activity
[22] = tested on: KM12; assay: Cytotoxicity against human KM12 cells assessed as cell growth at 10 uM; details: read-out: Activity; procedure, shortened: as §2
[23] = tested on: NCI-H226; assay: Cytotoxicity against human NCI-H226 cells assessed as cell growth at 10 uM after 48 hrs by sulforhodamine B assay; details: NCI-H226, 48 h, read-out: Activity
[24] = tested on: SR; assay: Cytotoxicity against human SR cells assessed as cell growth at 0.001 uM after 48 hrs by sulforhodamine B assay; details: read-out: Activity
[25] = tested on: HCC 2998; assay: Cytotoxicity against human HCC2998 cells assessed as cell growth at 1 uM after 48 hrs by sulforhodamine B assay; details: HCC 2998, 48 h, read-out: Activity
[26] = tested on: SR; assay: Cytotoxicity against human SR cells assessed as cell growth at 1 uM after 48 hrs by sulforhodamine B assay; details: read-out: Activity
[27] = tested on: SK-MEL-28; assay: Cytotoxicity against human SK-MEL-28 cells assessed as cell growth at 1 uM after 48 hrs by sulforhodamine B assay; details: SK-MEL-28, 48 h, read-out: Activity
[28] = tested on: SK-MEL-28; assay: Cytotoxicity against human SK-MEL-28 cells assessed as cell growth at 100 nM after 48 hrs by sulforhodamine B assay; details: SK-MEL-28, 48 h, read-out: Activity
[29] = tested on: NCI-H226; assay: Cytotoxicity against human NCI-H226 cells assessed as cell growth at 0.01 uM after 48 hrs by sulforhodamine B assay; details: NCI-H226, 48 h, read-out: Activity
[30] = tested on: MCF7; assay: Cytotoxicity against human MCF7 cells assessed as cell growth at 10 uM after 48 hrs by sulforhodamine B assay; details: MCF7, 48 h, read-out: Activity
[31] = tested on: RXF 393; assay: Cytotoxicity against human RXF393 cells assessed as cell growth at 100 nM after 48 hrs by sulforhodamine B assay; details: RXF 393, 48 h, read-out: Activity
[32] = tested on: MCF7; assay: Cytotoxicity against human MCF7 cells assessed as cell growth at 100 nM after 48 hrs by sulforhodamine B assay; details: MCF7, 48 h, read-out: Activity
[33] = tested on: NCI-H226; assay: Cytotoxicity against human NCI-H226 cells assessed as cell growth at 1 uM after 48 hrs by sulforhodamine B assay; details: NCI-H226, 48 h, read-out: Activity
[34] = Cytotoxicity against human […] cells assessed as cell growth at 10 uM after 48 hrs by sulforhodamine B assay; details: read-out: Activity
[35] = tested on: HCC 2998; assay: Cytotoxicity against human HCC2998 cells assessed as cell growth at 10 uM after 48 hrs by sulforhodamine B assay; details: HCC 2998, 48 h, read-out: Activity

COc1cc(C)cc(-c2c(-c3ccnc(-c4ccc(N(C)C)cc4)c3)cnn2CC#N)c1
growth at 10 µM [1]: 3.55%
growth at 10 µM [2]: 6%
growth at 1 µM [3]: -21%
growth at 10 µM [4]: 7%
growth at 10 µM [5]: -30%
growth at 10 µM [6]: 29.1%
growth at 10 µM [7]: 0.08%
growth at 10 µM [8]: 4%
growth at 1 µM [9]: -31%

COc1cc(C)cc(-c2nn(CC#N)cc2-c2ccnc(-c3ccc(N(C)C)cc3)c2)c1
GI50 [10]: 0.968 µM
TGI [10]: 127 µM
CC50 [10]: > 100 µM
GI50 [11]: 0.461 µM
LC50 (concentration killing 50% of cells) [11]: > 100 µM
TGI [11]: > 10 µM
growth at 0.01 µM [12]: 94%
growth at 0.1 µM [13]: 26%
growth at 0.001 µM [14]: 104%
growth at 10 µM [2]: -36%
growth at 1 µM [3]: 4%
growth at 0.01 µM [15]: 99%
GI50 [16]: 0.0664 µM
LC50 [16]: > 100 µM
TGI [16]: 22.7 µM
growth at 0.1 µM [17]: 3%
growth at 0.1 µM [18]: 11%
growth at 10 µM [5]: -32%
GI50 [19]: 0.455 µM
TGI [19]: 1.93 µM
CC50 [19]: 9.69 µM
GI50 [20]: 0.776 µM
TGI [20]: > 100 µM
CC50 [20]: > 100 µM
growth at 10 µM [21]: -24%
growth at 10 µM [22]: 7.15%
growth at 10 µM [23]: -22%
growth at 0.001 µM [24]: 96%
growth at 1 µM [25]: -51%
growth at 1 µM [26]: 18%
growth at 1 µM [27]: 45%
growth at 0.1 µM [28]: 44%
growth at 0.01 µM [29]: 105%
growth at 10 µM [30]: -13%
growth at 1 µM [9]: -40%
growth at 0.1 µM [31]: -25%
growth at 0.1 µM [32]: 24%
growth at 1 µM [33]: 3%
growth at 10 µM [34]: -28%
growth at 10 µM [35]: -76%

COc1cc(C)cc(-c2nn(CC#N)cc2-c2ccc(-c3cccc(C(C)=O)c3)nc2)c1
GI50 [10]: 4.29 µM
TGI [10]: 82.3 µM
CC50 [10]: > 100 µM
GI50 [11]: 1.62 µM
LC50 (concentration killing 50% of cells) [11]: > 100 µM
TGI [11]: > 100 µM
growth at 10 µM [1]: 15.4%
growth at 0.01 µM [12]: 94%
growth at 0.1 µM [13]: 57%
growth at 0.001 µM [14]: 94%
growth at 10 µM [4]: -6%
growth at 0.01 µM [15]: 98%
GI50 [16]: 2.05 µM
LC50 [16]: > 100 µM
TGI [16]: 15.9 µM
growth at 0.1 µM [17]: 75%
growth at 0.1 µM [18]: 78%
GI50 [19]: 2.08 µM
TGI [19]: 6.77 µM
CC50 [19]: 54.4 µM
GI50 [20]: 3.63 µM
TGI [20]: 93.6 µM
CC50 [20]: > 100 µM
growth at 10 µM [21]: -58%
growth at 10 µM [6]: 48.4%
growth at 10 µM [7]: 17.7%
growth at 10 µM [22]: 34.1%
growth at 10 µM [23]: -3%
growth at 0.001 µM [24]: 97%
growth at 1 µM [25]: -17%
growth at 1 µM [26]: 22%
growth at 1 µM [27]: 31%
growth at 0.1 µM [28]: 74%
growth at 0.01 µM [29]: 88%
growth at 10 µM [30]: -28%
growth at 10 µM [8]: 1%
growth at 1 µM [9]: -13%
growth at 0.1 µM [31]: 73%
growth at 0.1 µM [32]: 69%
growth at 1 µM [33]: 29%
growth at 10 µM [34]: -21%
growth at 10 µM [35]: -62%

Cc1cc(O)cc(-c2nn(CC#N)cc2-c2ccnc(-c3ccc(Oc4ccccc4)cc3)c2)c1
GI50 [10]: 3.22 µM
TGI [10]: 12.2 µM
CC50 [10]: 64.5 µM
GI50 [11]: 3.77 µM
LC50 (concentration killing 50% of cells) [11]: > 100 µM
TGI [11]: 37.2 µM
growth at 0.01 µM [12]: 95%
growth at 0.1 µM [13]: 96%
growth at 0.001 µM [14]: 92%
growth at 10 µM [2]: -93%
growth at 1 µM [3]: -24%
growth at 10 µM [4]: -81%
growth at 0.01 µM [15]: 96%
GI50 [16]: 2.23 µM
LC50 [16]: 21.9 µM
TGI [16]: 5.48 µM
growth at 0.1 µM [17]: 87%
growth at 0.1 µM [18]: 86%
growth at 10 µM [5]: -61%
GI50 [19]: 1.91 µM
TGI [19]: 3.39 µM
CC50 [19]: 6.02 µM
GI50 [20]: 4.92 µM
TGI [20]: 17 µM
CC50 [20]: 41.4 µM
growth at 10 µM [21]: -87%
growth at 10 µM [22]: 39.9%
growth at 10 µM [23]: -63%
growth at 0.001 µM [24]: 94%
growth at 1 µM [25]: -94%
growth at 1 µM [26]: 16%
growth at 1 µM [27]: 30%
growth at 0.1 µM [28]: 95%
growth at 0.01 µM [29]: 89%
growth at 10 µM [30]: -82%
growth at 10 µM [8]: -60%
growth at 0.1 µM [31]: 101%
growth at 0.1 µM [32]: 95%
growth at 1 µM [33]: 6%
growth at 10 µM [34]: -14%
growth at 10 µM [35]: -95%
